Assay results from ChEMBL document CHEMBL1127688, “Guaiacoxypropanolamine derivatives of capsaicin: a new family of beta-adrenoceptor blockers with intrinsic cardiotonic properties” (J Med Chem, 1994).

What was measured:
Rattus norvegicus [1] = assay: Minimum dose of iv injection that shows vagus reflex and a heart rate decrease of 50 beats/min in non-vagotomized rats; assay type: functional
In short: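 Non-vagotomized rats given increasing iv doses. The value is the lowest dose (mg/kg) that elicits a vagus reflex with a heart-rate fall of 50 beats/min. Compounds were scored ineffective if no such response occurred below 3 mg/kg. n = 8.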

Rattus norvegicus [2] = assay: Change in blood pressure was tested by inducing ia injection at a dose 0.1 mg/kg in rat; assay type: functional; conditions: route intra-arterial
Rattus norvegicus [3] = assay: Blood pressure of the urethane-anesthetized normotensive Wistar rat was tested 30 min after inducing the compound on dose of 1.0 mg/kg; assay type: functional
In short: (§1)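 Urethane-anesthetized normotensive Wistar rats given a single iv injection at 1.0 mg/kg. Blood pressure (mmHg) and heart rate (beats/min) recorded, and the change reported at 5, 10, 15, 30 and 60 min after dosing. Saline-injected controls. Mean ± SE, n = 8. Significance versus saline by analysis of variance.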

Rattus norvegicus [4] = assay: Blood pressure of the urethane-anesthetized normotensive Wistar rat was tested 10 min after inducing the compound on dose of 1.0 mg/kg; assay type: functional; in short: as §1
Rattus norvegicus [5] = assay: Heart rate of the urethane-anesthetized normotensive Wistar rat was tested 15 min after inducing the compound on dose of 1.0 mg/kg; assay type: functional; in short: as §1
Rattus norvegicus [6] = assay: Heart rate of the urethane-anesthetized normotensive Wistar rat was tested 30 min after inducing the compound on dose of 1.0 mg/kg; assay type: functional; in short: as §1
Rattus norvegicus [7] = assay: Blood pressure of the urethane-anesthetized normotensive Wistar rat was tested 5 min after inducing the compound on dose of 1.0 mg/kg; assay type: functional; in short: as §1
Cavia porcellus [8] = species on record: Cavia porcellus; assay: Positive chronotropic effect was evaluated on atrial muscles of the guinea pig; assay type: functional, Muscle tissue; conditions: for Kb: Cavia porcellus, Muscle tissue, read-out: pA2 (converted)
Rattus norvegicus [9] = assay: Blood pressure of the urethane-anesthetized normotensive Wistar rat was tested 15 min after inducing the compound on dose of 1.0 mg/kg; assay type: functional; in short: as §1
Cavia porcellus [10] = species on record: Cavia porcellus; assay: Positive inotropic effect was evaluated on atrial muscles of the guinea pig; assay type: functional, Muscle tissue; conditions: for Kb: Cavia porcellus, Muscle tissue, read-out: pA2 (converted)
Rattus norvegicus [11] = assay: Blood pressure of the urethane-anesthetized normotensive Wistar rat was tested 60 min after inducing the compound on dose of 1.0 mg/kg; assay type: functional; in short: as §1
Rattus norvegicus [12] = assay: Heart rate of the urethane-anesthetized normotensive Wistar rat was tested 60 min after inducing the compound on dose of 1.0 mg/kg; assay type: functional; in short: as §1
Rattus norvegicus [13] = assay: Heart rate of the urethane-anesthetized normotensive Wistar rat was tested 5 min after inducing the compound on dose of 1.0 mg/kg; assay type: functional; in short: as §1
Rattus norvegicus [14] = assay: Heart rate of the urethane-anesthetized normotensive Wistar rat was tested 10 min after inducing the compound on dose of 1.0 mg/kg; assay type: functional; in short: as §1

Compound	BP (Rattus norvegicus [3]) [mmHg]	BP (Rattus norvegicus [4]) [mmHg]	HR (Rattus norvegicus [5]) [beats min-1]	HR (Rattus norvegicus [6]) [beats min-1]	BP (Rattus norvegicus [7]) [mmHg]	Kb (Cavia porcellus [8]) [µM]	BP (Rattus norvegicus [9]) [mmHg]	Kb (Cavia porcellus [10]) [µM]	BP (Rattus norvegicus [11]) [mmHg]	HR (Rattus norvegicus [12]) [beats min-1]	HR (Rattus norvegicus [13]) [beats min-1]	HR (Rattus norvegicus [14]) [beats min-1]	also measured
CCCCCCCCC(=O)NCc1ccc(OCCO)c(OC)c1													Dose (Rattus norvegicus [1]): 0.3 mg/kg; BP (Rattus norvegicus [2]): -44.2 mmHg
CCCCCCCCC(=O)NCc1ccc(OCC(O)CNCCCCC)c(OC)c1 (stereo not drawn)	3.67	-1.67	-10.22	-5.78	-4.67	0.0646	-0.88	0.0282	2.44	-6.56	-25.11	-23.33	
CCCCCCCCC(=O)NCc1ccc(OCC(O)CNC(C)CC)c(OC)c1 (stereo not drawn)	-0.88	4.89	-32.33	-25.11	4.11	0.12	3.33	0.0224	1.22	-9.56	-38.56	-35.44	
CCCCCCCCC(=O)NCc1ccc(OCC(O)CNCCCCCC)c(OC)c1 (stereo not drawn)	-2.11	-2.89	-14.89	-12.67	-2.22	0.933	-4.44	0.0661	1.89	-8	-35.56	-24.11	
CCCCCCCCC(=O)NCc1ccc(OCCN(CC)CC)c(OC)c1													Dose (Rattus norvegicus [1]): 0.5 mg/kg; BP (Rattus norvegicus [2]): -15 mmHg
CCCCCCCCC(=O)NCc1ccc(OCC(O)CNC)c(OC)c1 (stereo not drawn)	1.89	-0.22	-12.22	14.56	-1.11	0.295	-0.56	0.0741	0.78	4.78	-34.56	-17.33	
CCCCCCCCC(=O)NCc1ccc(OCC(O)CNCCCC)c(OC)c1 (stereo not drawn)	0.11	-1.22	-26.22	-15.33	-0.22	0.0589	-1.22	0.0537	3.33	-3.67	-40	-33.78	
CCCCCCCCC(=O)NCc1ccc(OCC(O)CNC(C)C)c(OC)c1 (stereo not drawn)	-6.67	-1.22	-35.44	-32.67	-0.44	0.017	-2.89	0.00851	-1.33	-20	-50.22	-40.78	
CCCCCCCCC(=O)NCc1ccc(OCCN(C)C)c(OC)c1													Dose (Rattus norvegicus [1]): 0.5 mg/kg; BP (Rattus norvegicus [2]): -21.6 mmHg
CCCCCCCCC(=O)NCc1ccc(OCC(O)CNC(C)(C)C)c(OC)c1 (stereo not drawn)	1.25	3.38	-29.5	-24.88	3.13	0.0398	2.38	0.0158	4.63	-18.5	-45	-37.75	
CCCCCCCCC(=O)NCc1ccc(OCC(O)CNC2CC2)c(OC)c1 (stereo not drawn)	3.67	3.11	-23.67	-11.89	-0.11		3.89		2.22	-2.67	-47.67	-38.89	
CCCCCCCCC(=O)NCc1ccc(OCC(O)CNCC)c(OC)c1 (stereo not drawn)	-2.44	2.56	-28	-21.11	7.44	0.117	1.11	0.0537	1.88	2.56	-38.33	-32.22	
CCCCCCCCC(=O)NCc1ccc(OCC(O)CNC2CCCCC2)c(OC)c1 (stereo not drawn)	1.33	-4.22	-11.67	-1.78	-4.11		-3.67		0.67	2.78	-32.33	-28.44	
CCCCCCCCC(=O)NCc1ccc(OCC(O)CNCC(C)C)c(OC)c1 (stereo not drawn)	2	1.63	-27.13	4.13	-2.75	0.117	1.63	0.0269	0.25	3.13	-39.88	-35.25	
CCCCCCCCC(=O)NCc1ccc(OCC(O)CNCCC)c(OC)c1 (stereo in doubt; 6)						0.0933		0.0251					BP (Rattus norvegicus [3]; 1 mg/kg): -1.11 mmHg; BP (Rattus norvegicus [4]; 1 mg/kg): -2.67 mmHg; HR (Rattus norvegicus [5]; 1 mg/kg): -19.89 beats min-1; HR (Rattus norvegicus [6]; 1 mg/kg): -5 beats min-1; BP (Rattus norvegicus [7]; 1 mg/kg): -1.56 mmHg; BP (Rattus norvegicus [9]; 1 mg/kg): -1.89 mmHg; BP (Rattus norvegicus [11]; 1 mg/kg): 4.78 mmHg; HR (Rattus norvegicus [12]; 1 mg/kg): -7.56 beats min-1; HR (Rattus norvegicus [13]; 1 mg/kg): -36.78 beats min-1; HR (Rattus norvegicus [14]; 1 mg/kg): -28.22 beats min-1
CCCCCCCCC(=O)NCc1ccc(OCC(O)CNCCC)c(OC)c1 (stereo in doubt; 8)													BP (Rattus norvegicus [3]; 1 mg/kg): -2.44 mmHg; BP (Rattus norvegicus [4]; 1 mg/kg): -2.56 mmHg; HR (Rattus norvegicus [5]; 1 mg/kg): -32 beats min-1; HR (Rattus norvegicus [6]; 1 mg/kg): -14.11 beats min-1; BP (Rattus norvegicus [7]; 1 mg/kg): -1.78 mmHg; pA2 (Cavia porcellus [8]): 6.79; BP (Rattus norvegicus [9]; 1 mg/kg): -3.11 mmHg; pA2 (Cavia porcellus [10]): 7.75; BP (Rattus norvegicus [11]; 1 mg/kg): -0.56 mmHg; HR (Rattus norvegicus [12]; 1 mg/kg): -6.89 beats min-1; HR (Rattus norvegicus [13]; 1 mg/kg): -42.56 beats min-1; HR (Rattus norvegicus [14]; 1 mg/kg): -35.33 beats min-1
CC(C)NCC(O)COc1cccc2ccccc12 (stereo not drawn) [PROPRANOLOL]	-4.67	-6.33	-65.28	-62.57	-2.83		-6.5		2.17	-52.14	-57.28	-63.85	
